Assay results collected from several papers.
Compare with care: the assays were run in different laboratories.
ADORA1: Adenosine receptor A1 (ADORA1, Homo sapiens, UniProt P30542)
OTUD6B: Deubiquitinase OTUD6B (OTUD6B, Homo sapiens, UniProt Q8N6M0)
MMP7: Matrilysin (MMP7, Homo sapiens, UniProt P09237)
USP5: Ubiquitin carboxyl-terminal hydrolase 5 (USP5, Homo sapiens, UniProt P45974)

Compound	target	test	conditions	inhibition
COCCN(CCOC)C(=O)[C@@]12C[C@@H]1[C@@H](n1cnc3c(NC(C4CC4)C4CC4)nc(Cl)nc31)[C@H](O)[C@@H]2O	ADORA1	ligand displacement, radioligand	10 µM	34%
N=C(N)c1ccc2cc(OC(=O)c3ccc(N=C(N)N)cc3)ccc2c1	OTUD6B	enzyme activity, inhibitor	10 µM	9%
C#Cc1n[nH]c2c(-c3cn(C(C)c4ccccn4)c(=O)[nH]c3=O)cc(F)cc12 (stereo not drawn)	Dual specificity protein kinase CLK1 (CLK1, Homo sapiens, UniProt P49759)	enzyme activity, inhibitor	1 µM	3.7%
CCOC(=O)c1ccc(OC(=O)CCCCCNC(=N)N)cc1	OTUD6B	enzyme activity, inhibitor	10 µM	3%
CCCCSC[C@@]12C[C@@H]1[C@@H](n1cnc3c(NC(C4CCCC4)C4CCCC4)nc(Cl)nc31)[C@H](O)[C@@H]2O	ADORA1	ligand displacement, radioligand	10 µM	-1%
COc1cc(Nc2ncc(F)c(Nc3ccc4c(n3)NC(=O)C(C)(C)O4)n2)cc(OC)c1OC	Mitogen-activated protein kinase kinase kinase kinase 3 (MAP4K3, Homo sapiens, UniProt Q8IVH8)	binding, competition with immobilised ligand	10 µM	52%
C#Cc1n[nH]c2c(-c3cn([C@@H](C)c4ccccc4)c(=O)[nH]c3=O)cc(F)cc12	Tyrosine-protein kinase receptor UFO (AXL, Homo sapiens, UniProt P30530)	enzyme activity, inhibitor	0.1 µM	41.4%
CNC(=O)[C@H](Cc1ccccc1)NC(=O)[C@H](CC(C)C)[C@H](CSc1cccs1)C(=O)NO	MMP7	enzyme activity, inhibitor	100 pM	4%
c1ccc(C(NCCNC(c2ccccc2)c2ccccc2)c2ccccc2)cc1	MMP7	enzyme activity, inhibitor	10 µM	-5%
Cn1c(=O)c2ncnnc2n(C)c1=O	USP5	enzyme activity, inhibitor	17 µM	98%
CN(C)C(=O)COC(=O)Cc1ccc(OC(=O)c2ccc(NC(=N)N)cc2)cc1	USP5	enzyme activity, inhibitor	10 µM	1%
CCOC(=O)[C@@]12C[C@@H]1[C@@H](n1cnc3c(NC(C4CCCC4)C4CCCC4)nc(Cl)nc31)[C@H](O)[C@@H]2O	ADORA1	ligand displacement, radioligand	10 µM	55%
C[C@H](C(=O)N[C@H]1COc2ccccc2[C@@H]1S(C)(=O)=O)c1ccc(F)cc1	MMP7	enzyme activity, inhibitor	10 µM	-6%
Cn1cc(-c2cccc(N3CCc4c(sc5c4CC(C)(C)C5)C3=O)c2CO)cc(Nc2ccncn2)c1=O	Inhibitor of nuclear factor kappa-B kinase subunit alpha (CHUK, Homo sapiens, UniProt O15111)	enzyme activity, inhibitor	1 µM	-5%
CCN(CC)CCCC[C@H](NC(=O)[C@H](CC(C)C)NC(=O)[C@H](C)NC(=O)[C@H](Cc1ccccc1)NC(=O)c1ccc(C(C)(C)C)cc1)C(=O)N[C@@H](CO)C(=O)OC	Neuromedin-K receptor (TACR3, Homo sapiens, UniProt P29371)	ligand displacement, radioligand	10 µM	8%
